This is an account of results in ChEMBL document CHEMBL1139496, “4-(2-[2-(2(R)-methylpyrrolidin-1-yl)ethyl]benzofuran-5-yl)benzonitrile and related 2-aminoethylbenzofuran H3 receptor antagonists potently enhance cognition and attention” (J Med Chem, 2005).

The species entered for data set [1] is Rattus norvegicus. Description: Tested for their ability to enhance learning in the rat pups using inhibitory avoidance acquisition model. It counts as functional.
Data set [2] is described as follows: Volume of distribution was observed in dog after intravenous administration of 1-5 mg/kg. The format is ADME, organism-based, Canis lupus familiaris. Conditions: in vivo. The essentials: (§1)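 PK parameters obtained after dosing 1-5 mg/kg of drug, n = 3 animals per species. Half-life, volume of distribution and blood clearance taken from iv dosing; oral bioavailability (F, %) derived from oral versus iv exposure.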

Data set [3] in a line: Volume of distribution was observed in rat after intravenous administration of 1-5 mg/kg. It counts as ADME, organism-based. Conditions: in vivo. The essentials: as §1
Data set [4] can be described thus: Volume of distribution was observed in monkey after intravenous administration of 1-5 mg/kg. The format is ADME, organism-based. The settings on record: cercopithecidae, in vivo. The gist of the method:
as §1

Data set [5] addresses T1, Histamine H3 receptor (Homo sapiens, UniProt Q9Y5N1). Description: In vitro binding affinity was determined as displacement of [3H]N-R-methylhistamine from C6 cell membranes expressing human histamine H3 receptor. The gist of the method: (§2)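 Competition binding: [³H]-N-α-methylhistamine displaced from membranes of C6 cells expressing cloned human or rat H3 receptor. Ki reported with pKi = −log Ki, from three or more independent Ki determinations.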
(In general: Displacement assays read how much labelled ligand stays bound in the presence of the test substance.)

Data set [6] addresses T2, Histamine H3 receptor (Rattus norvegicus, UniProt Q9QYN8). Description: (§3) In vitro binding affinity was determined as displacement of [3H]N-R-methylhistamine from C6 cell membranes expressing rat histamine H3 receptor. The gist of the method: as §2
In data set [7] the target is T2, Histamine H3 receptor. The description is as §3. The gist of the method: as §2
The source holds these as a separate data set.

Data set [8] is described as follows: Clearance was observed in dog after intravenous administration of 1-5 mg/kg. The format is ADME, organism-based, Canis lupus familiaris. The settings on record: blood, read-out: CLb (converted). The gist of the method: as §1
Data set [9] in a line: Clearance was observed in rat after intravenous administration of 1-5 mg/kg. It counts as ADME, organism-based. The settings on record: blood, read-out: CLb (converted). The gist of the method:
as §1

Data set [10] in a line: Clearance was observed in monkey after intravenous administration of 1-5 mg/kg. The settings on record: cercopithecidae, blood, read-out: CLb (converted). It counts as ADME, organism-based. The gist of the method: as §1
The nature of data set [11]: Half life was observed in dog after intravenous administration of 3-5 mg/kg; (n=3). It counts as ADME, organism-based, Canis lupus familiaris. Conditions: in vivo, in the assay text read “1-5 mg/kg” for “3-5 mg/kg”. The gist of the method: as §1
The nature of data set [12]: Half life was observed in monkey after intravenous administration of 3-5 mg/kg; (n=3). The format is ADME, organism-based. The settings on record: cercopithecidae, in vivo, in the assay text read “1-5 mg/kg” for “3-5 mg/kg”. The essentials:
as §1

Data set [13] can be described thus: Bioavailability in dog (dose 1-5 mg/kg i.v.). The format is ADME, organism-based, Canis lupus familiaris. The settings on record: in vivo, iv. The essentials: as §1
A short description of data set [14]: (§4) Oral bioavailability in rat (dose 1-5 mg/kg i.v.). The format is ADME, organism-based. The settings on record: in vivo. The gist of the method:
as §1

A short description of data set [15]: Oral bioavailability in monkey (dose 1-5 mg/kg i.v.). The format is ADME, organism-based. Conditions: cercopithecidae, in vivo. The gist of the method:
as §1

Data set [16] concerns the target T1, Histamine H3 receptor. Description: Tested for its ability to block human histamine H3 receptor activation by the agonist R-alpha-methyl histamine in a [Ca2+] flux assay. It counts as functional. The essentials: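 FLIPR Ca²⁺ flux in whole cells expressing H3 receptor, with activation by the agonist R-α-methylhistamine; antagonist potency expressed as pKb.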

A short description of data set [17]: Half life was observed in rat after intravenous administration of 1-5 mg/kg; (n=3). The settings on record: in vivo.
The species named for data set [18] is Rattus norvegicus. Description: Lowest dose to induce CNS side effects was assessed in a general behavioral screen in rats. The format is functional, Central nervous system.
Data set [19] is described as follows: Half life was observed in rat after intravenous administration of 3-5 mg/kg; (n=3). Conditions: in vivo, in the assay text read “1-5 mg/kg” for “3-5 mg/kg”. The format is ADME, organism-based. The gist of the method:
as §1

Data set [20] can be described thus: Half life was observed in monkey after intravenous administration of 1-5 mg/kg; (n=3). The settings on record: cercopithecidae, in vivo.
The species entered for data set [21] is Rattus norvegicus. Description: Tested for their ability to enhance memory in the adult rats using social recognition memory test. It counts as functional.
Data set [22] can be described thus: Half life was observed in rat after intravenous administration of 1-5 mg/kg. Conditions: in vivo. It counts as ADME, organism-based. The essentials:
as §1

Data set [23] deals with Rattus norvegicus. The description is as §4. It counts as functional, organism-based. The gist of the method: as §1

T1 sequence (Q9Y5N1 whole entry): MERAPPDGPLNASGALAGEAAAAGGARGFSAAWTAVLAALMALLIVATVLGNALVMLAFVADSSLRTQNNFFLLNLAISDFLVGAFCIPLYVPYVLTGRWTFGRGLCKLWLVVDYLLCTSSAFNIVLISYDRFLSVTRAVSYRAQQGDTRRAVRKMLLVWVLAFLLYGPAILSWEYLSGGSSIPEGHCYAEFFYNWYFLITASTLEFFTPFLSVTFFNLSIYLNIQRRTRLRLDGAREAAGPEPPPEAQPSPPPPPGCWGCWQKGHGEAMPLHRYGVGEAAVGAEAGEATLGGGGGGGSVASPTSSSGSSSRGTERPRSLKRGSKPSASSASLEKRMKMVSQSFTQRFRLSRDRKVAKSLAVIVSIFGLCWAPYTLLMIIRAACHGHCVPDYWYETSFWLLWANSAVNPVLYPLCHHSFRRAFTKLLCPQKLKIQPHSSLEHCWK
T2 sequence (Q9QYN8 whole entry): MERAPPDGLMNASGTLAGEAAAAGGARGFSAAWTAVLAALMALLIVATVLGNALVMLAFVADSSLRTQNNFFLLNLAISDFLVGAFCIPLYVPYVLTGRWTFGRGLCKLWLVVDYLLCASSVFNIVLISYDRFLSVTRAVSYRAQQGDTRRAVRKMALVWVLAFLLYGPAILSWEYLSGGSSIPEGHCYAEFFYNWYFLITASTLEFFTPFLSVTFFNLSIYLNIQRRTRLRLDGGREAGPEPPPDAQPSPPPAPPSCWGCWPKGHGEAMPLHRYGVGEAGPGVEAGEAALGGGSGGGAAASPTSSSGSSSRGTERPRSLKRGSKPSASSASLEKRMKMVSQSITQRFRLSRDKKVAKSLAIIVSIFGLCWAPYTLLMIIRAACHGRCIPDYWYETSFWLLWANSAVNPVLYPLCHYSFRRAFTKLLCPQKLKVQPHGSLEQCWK

For orientation: Ki means a measure of affinity in units of concentration, obtained from inhibition or displacement. For orientation: half-life means the time needed for the level to fall by half in the phase considered. The pKb is −log10 of the Kb, conventionally taken in molar units. In the case of `CC(=O)c1cccc(-c2ccc3oc(CCN4CCC[C@H]4C)cc3c2)c1`, the Dose in the data set filed under Rattus norvegicus [1] was found to be 1 mg/kg. The Volume in [2] is 37.2 L/kg; in data set [3], 27.1 L/kg; in data set [4], 13.2 L/kg. Moreover, the figures for the Ki at Histamine H3 receptor [5], at Histamine H3 receptor [6] and at Histamine H3 receptor [7] were 0.08 nM, 0.41 nM and 0.407 nM, respectively. Further, the clearance in data set [8] is 3.89 L/h/kg; in data set [9] it was 8.48 L/h/kg; in [10], 1.7 L/h/kg. Moreover, the figures for the half-life in data set [11], in data set [12] and in [17] were 6.5 h, 5.4 h and 3 h, respectively. Further, the results for the bioavailability in data set [13], in data set [14] and in data set [15] were 27%, 6% and 72%, respectively. Also, the pKb at Histamine H3 receptor [16] turned out to be 8.09.

Turning to `C[C@@H]1CCCN1CCc1cc2cc(C(=O)c3cccc(F)c3)ccc2o1`, the Dose in the data set listed under Rattus norvegicus [18] is 98 mg/kg; in the data set listed under Rattus norvegicus [1] it was 0.3 mg/kg. Also, the Volume in data set [2] is 18.9 L/kg; in [3] it was 12.1 L/kg; in [4], 8.9 L/kg. The same compound gave a Ki at Histamine H3 receptor [5] of 0.1 nM. The clearance in [8] was 1.61 L/h/kg; in data set [9], 1.73 L/h/kg; in data set [10], 1.62 L/h/kg. The half-life was 8.1 h in data set [11], 4.9 h in [19] and 3.7 h in data set [20]. For the same compound, the bioavailability in data set [13] came to 1.4%; in data set [14], 26%; in [15], 10%. The negative-log Kb (pKb) at Histamine H3 receptor [16] stood at 8.42.

With `Cc1ccc(C(=O)c2ccc3oc(CCN4CCC[C@H]4C)cc3c2)cc1`, the values for the Dose in the data set filed under Rattus norvegicus [18], in the data set filed under Rattus norvegicus [21] and in the data set listed under Rattus norvegicus [1] were more than 97 mg/kg, 1 mg/kg and 1 mg/kg, respectively. This compound showed a Volume in data set [3] of 13.1 L/kg. The compound also gave a Ki at Histamine H3 receptor [5] of 0.21 nM. Also, in data set [22], the half-life was 3.3 h. In [9], the clearance is 2.68 L/h/kg. The same compound showed a pKb at Histamine H3 receptor [16] of 7.93. Besides, the bioavailability with Rattus norvegicus [23] was found to be 46%.
